Test results taken from ChEMBL document CHEMBL1795306, “Acyl derivatives of p-aminosulfonamides and dapsone as new inhibitors of the arginine methyltransferase hPRMT1” (Bioorg Med Chem, 2011).
Calls of active or inactive are those of the source. The calls are words filed in the database; no cut-off is given here.

Experiments:
[1] = target: T1, Protein arginine N-methyltransferase 1 (Homo sapiens, UniProt Q99873); test: Inhibition of human recombinant PRMT1-mediated arginine methylation at 50 uM using nonhistone protein Npl3 substrate by ELISA
Target sequence in this assay (Q99873 whole entry, looked up): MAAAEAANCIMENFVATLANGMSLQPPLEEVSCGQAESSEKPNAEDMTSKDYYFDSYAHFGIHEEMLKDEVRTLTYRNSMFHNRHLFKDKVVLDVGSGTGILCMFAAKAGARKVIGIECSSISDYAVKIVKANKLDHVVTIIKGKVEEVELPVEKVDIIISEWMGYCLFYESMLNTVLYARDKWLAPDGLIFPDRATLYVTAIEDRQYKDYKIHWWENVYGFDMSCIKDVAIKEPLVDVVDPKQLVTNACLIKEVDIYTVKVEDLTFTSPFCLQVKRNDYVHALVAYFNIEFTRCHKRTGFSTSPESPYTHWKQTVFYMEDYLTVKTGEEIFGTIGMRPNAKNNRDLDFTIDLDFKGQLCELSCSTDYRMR

[2] = target: T1, Protein arginine N-methyltransferase 1; test: Inhibition of human recombinant PRMT1-mediated arginine methylation at 10 uM using nonhistone protein Npl3 substrate by ELISA
Target sequence in this assay (Q99873 whole entry, looked up): as above

[3] = target: T2, Histone-arginine methyltransferase CARM1 (Mus musculus) (UniProt Q9WVG6); test: Inhibition of mouse FLAG-tagged CARM1-mediated arginine methylation using histone H3(1-31) and [14C]-SAM at 0.01 to 2 mM
T2 sequence (whole entry): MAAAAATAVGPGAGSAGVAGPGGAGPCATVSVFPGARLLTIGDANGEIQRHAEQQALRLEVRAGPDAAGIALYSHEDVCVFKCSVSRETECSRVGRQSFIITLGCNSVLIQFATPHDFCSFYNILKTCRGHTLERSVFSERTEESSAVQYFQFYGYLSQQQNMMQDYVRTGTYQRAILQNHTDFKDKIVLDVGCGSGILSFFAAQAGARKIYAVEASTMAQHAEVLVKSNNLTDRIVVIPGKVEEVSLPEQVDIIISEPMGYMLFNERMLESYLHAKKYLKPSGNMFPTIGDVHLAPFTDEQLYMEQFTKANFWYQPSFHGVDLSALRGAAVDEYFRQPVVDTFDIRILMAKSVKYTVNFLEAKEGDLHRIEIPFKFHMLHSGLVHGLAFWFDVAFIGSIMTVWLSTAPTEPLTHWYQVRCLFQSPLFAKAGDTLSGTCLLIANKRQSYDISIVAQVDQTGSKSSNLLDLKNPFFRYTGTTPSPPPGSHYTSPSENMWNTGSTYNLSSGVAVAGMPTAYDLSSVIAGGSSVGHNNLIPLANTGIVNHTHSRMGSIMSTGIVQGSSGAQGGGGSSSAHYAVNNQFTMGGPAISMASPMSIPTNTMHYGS
Summary of the method: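 Flag-CARM1 (mouse, baculovirus-expressed, 250 nM) with 20 μM recombinant histone H3 and 10 μg/mL BSA in 50 mM Tris-HCl, 0.2 M NaCl, 0.5 mM DTT, pH 8.0, preincubated with inhibitor (0.01–2 mM) 30 min at room temperature, centrifuged; started with 10 μM ¹⁴C-SAM, 15 min at 25 °C. SDS-PAGE, phosphorimager quantitation of H3 radioactivity.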

[4] = target: T1, Protein arginine N-methyltransferase 1; test: Inhibition of human recombinant PRMT1-mediated arginine methylation using nonhistone protein Npl3 substrate by ELISA
Target sequence in this assay (Q99873 whole entry): as the sequence (Q99873 whole entry, looked up) above

[5] = target: T3, Histone-lysine N-methyltransferase SETD7 (Homo sapiens) (UniProt Q8WTS6); test: Inhibition of methyl transferase activity of SET7/9 at 50 uM using biotinylated histone H3(1-21) substrate by In-vitro time resolved fluorescence immunosorbent methyltransferase assay
T3 sequence (whole entry): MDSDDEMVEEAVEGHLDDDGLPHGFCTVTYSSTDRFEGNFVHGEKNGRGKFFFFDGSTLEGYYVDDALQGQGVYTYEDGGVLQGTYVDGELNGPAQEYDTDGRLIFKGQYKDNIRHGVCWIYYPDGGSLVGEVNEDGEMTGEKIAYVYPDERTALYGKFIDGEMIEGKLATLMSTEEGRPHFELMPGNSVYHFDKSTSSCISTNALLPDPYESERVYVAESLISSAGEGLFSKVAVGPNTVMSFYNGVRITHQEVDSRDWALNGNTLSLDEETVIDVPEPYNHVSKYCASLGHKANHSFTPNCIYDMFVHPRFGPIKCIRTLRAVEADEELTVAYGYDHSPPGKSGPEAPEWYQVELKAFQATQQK
Summary of the method: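 Biotinylated human histone H3 peptide (aa 1-21, 20 pmol/well) bound to streptavidin plates. Recombinant human GST-Set7/9 preincubated with inhibitor (DMSO) 10 min at 30 °C, then transferred to wells; reaction started with SAM. Methylation detected with rabbit anti-methyl H3K4 antibody and europium-labelled anti-rabbit IgG, read by time-resolved fluorescence (340/615 nm) after enhancement solution.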

LNCaP [6] = test: Inhibition of androgen dependent IGF1-R gene transcription in human LNCAP cells by RT-PCR preincubated for 10 mins before 1 nM synthetic androgen R1881 addition; assay type: functional, cell-based
Summary of the method: (§1)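 LNCaP cells washed with PBS, starved 24 h in phenol-red-free RPMI1640 with 0.5% double-stripped FCS, then treated with inhibitor or DMSO vehicle; 10 min later stimulated overnight with or without 10⁻⁹ M R1881. DNase I-treated Trizol RNA reverse transcribed; target mRNA quantified by SYBR green I quantitative PCR with ROX passive reference.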

LNCaP [7] = test: Growth inhibition of human LNCAP cells by MTS assay; assay type: functional
[8] = Growth inhibition of human MCF7a cells by MTS assay; assay type: functional
LNCaP [9] = test: Inhibition of androgen dependent NKX3.1 gene transcription in human LNCAP cells by RT-PCR preincubated for 10 mins before 1 nM synthetic androgen R1881 addition; assay type: functional, cell-based; summary of the method: as §1
LNCaP [10] = test: Inhibition of androgen-independent GAPDH gene transcription in human LNCAP cells by RT-PCR preincubated for 10 mins before 1 nM synthetic androgen R1881 addition; assay type: functional, cell-based; summary of the method: as §1
LNCaP [11] = test: Inhibition of thymidine kinase promoter dependent transcription in human LNCAP cells at 1 uM by androgen-nondependent thymidine kinase-luciferase reporter gene assay; assay type: functional, cell-based
Summary of the method: (§2)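 LNCaP cells (2×10^5) grown in RPMI1640/10% FCS, switched to phenol-red-free RPMI1640 with 10% double-stripped FCS, transfected with 500 ng MMTV-Luc (androgen-driven) or TK-Luc (androgen-independent) reporter per well. Six hours later inhibitor or DMSO added, then overnight with or without 10^-10 M R1881; luciferase read. Three experiments in duplicate, mean + SD (n = 6).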

LNCaP [12] = test: Inhibition of androgen dependent […] gene transcription in human LNCAP cells by RT-PCR preincubated for 10 mins before 1 nM synthetic androgen R1881 addition; assay type: functional, cell-based; summary of the method: as §1
LNCaP [13] = test: Inhibition of androgen dependent MAK gene transcription in human LNCAP cells by RT-PCR preincubated for 10 mins before 1 nM synthetic androgen R1881 addition; assay type: functional, cell-based; summary of the method: as §1
LNCaP [14] = test: Inhibition of androgen dependent transcription in human LNCAP cells assessed as blockade of R1881-induced transcription at 1 to 25 uM by androgen derived MMTV-luciferase reporter gene assay; assay type: functional, cell-based; summary of the method: as §2
LNCaP [15] = test: Inhibition of androgen dependent CXCR4 gene transcription in human LNCAP cells by RT-PCR preincubated for 10 mins before 1 nM synthetic androgen R1881 addition; assay type: functional, cell-based; summary of the method: as §1
LNCaP [16] = test: Inhibition of androgen dependent GREB1 gene transcription in human LNCAP cells by RT-PCR preincubated for 10 mins before 1 nM synthetic androgen R1881 addition; assay type: functional, cell-based; summary of the method: as §1
LNCaP [17] = test: Inhibition of androgen dependent PER1 gene transcription in human LNCAP cells by RT-PCR preincubated for 10 mins before 1 nM synthetic androgen R1881 addition; assay type: functional, cell-based; summary of the method: as §1
LNCaP [18] = test: Inhibition of androgen dependent MAF gene transcription in human LNCAP cells by RT-PCR preincubated for 10 mins before 1 nM synthetic androgen R1881 addition; assay type: functional, cell-based; summary of the method: as §1
LNCaP [19] = test: Inhibition of androgen dependent ELK4 gene transcription in human LNCAP cells by RT-PCR preincubated for 10 mins before 1 nM synthetic androgen R1881 addition; assay type: functional, cell-based; summary of the method: as §1
LNCaP [20] = test: Inhibition of thymidine kinase promoter dependent transcription in human LNCAP cells at 10 uM by androgen-nondependent thymidine kinase-luciferase reporter gene assay; assay type: functional, cell-based; summary of the method: as §2
LNCaP [21] = test: Inhibition of androgen dependent TMPRSS2 gene transcription in human LNCAP cells by RT-PCR preincubated for 10 mins before 1 nM synthetic androgen R1881 addition; assay type: functional, cell-based; summary of the method: as §1
LNCaP [22] = test: Inhibition of androgen dependent FKBP5 gene transcription in human LNCAP cells by RT-PCR preincubated for 10 mins before 1 nM synthetic androgen R1881 addition; assay type: functional, cell-based; summary of the method: as §1
LNCaP [23] = test: Inhibition of androgen dependent transcription in human LNCAP cells assessed as blockade of R1881-induced transcription at 25 uM by androgen derived MMTV-luciferase reporter gene assay; assay type: functional, cell-based; summary of the method: as §2

Compound | inhibition [1] | inhibition [2] | also measured
Nc1ccc(S(=O)(=O)NCc2ccccc2)cc1 | 28% | 22% | –
Nc1ccc(S(=O)(=O)NCCc2ccc(O)cc2)cc1 | 37% | 30% | –
CC(NC(=O)c1ccc(N)cc1)c1ccccc1 (configuration not stated) | 34% | – | –
COc1ccc(CNS(=O)(=O)c2ccc(N)cc2)cc1 | 19% | 12% | –
O=S(=O)(NCCc1ccccc1)c1ccc(NS(=O)(=O)c2ccc(Cl)cc2)cc1 | – | – | inhibition [3]: inactive; IC50 [4]: 5 µM; inhibition [5]: 58%
O=C(CCl)Nc1ccc(S(=O)(=O)c2ccc(NC(=O)CCl)cc2)cc1 | – | – | inhibition (LNCaP [6]): Active; GI50 (LNCaP [7]): 4.49 µM; GI50 [8]: 1.97 µM; inhibition (LNCaP [9]): Active; inhibition [3]: inactive; inhibition (LNCaP [10]): inactive; inhibition (LNCaP [11]): inactive; inhibition (LNCaP [12]): Active; inhibition (LNCaP [13]): Active; inhibition (LNCaP [14]): Active; inhibition (LNCaP [15]): Active; IC50 [4]: 1.5 µM; inhibition (LNCaP [16]): Active; inhibition (LNCaP [17]): Active; inhibition (LNCaP [18]): Active; inhibition (LNCaP [19]): Active; inhibition [5]: < 5%; inhibition (LNCaP [20]): inactive; inhibition (LNCaP [21]): Active; inhibition (LNCaP [22]): Active
CCCC(=O)Nc1ccc(S(=O)(=O)c2ccc(NC(=O)CCC)cc2)cc1 | 44.1% | 14.7% | –
Nc1ccc(S(=O)(=O)NCc2ccccn2)cc1 | – | – | IC50 [4]: 70.7 µM; inhibition [5]: 14%
O=C(Nc1ccc(S(=O)(=O)NCCc2ccccc2)cc1)c1ccc(Cl)c(Cl)c1 | – | – | GI50 [8]: 52.2 µM; inhibition (LNCaP [23]): Active; inhibition [5]: 37%
O=C(Cc1ccccc1)Nc1ccc(S(=O)(=O)c2ccc(NC(=O)Cc3ccccc3)cc2)cc1 | – | – | inhibition [5]: 31%
Nc1ccc(S(=O)(=O)NCc2ccc(Cl)cc2)cc1 | < 5% | – | –
CC(NS(=O)(=O)c1ccc(N)cc1)c1ccccc1 (configuration not stated) | 40% | 28% | –
O=S(=O)(NCCc1ccccc1)c1ccc(Cl)cc1 | < 5% | – | –
Nc1ccc(S(=O)(=O)NCCc2ccc(Cl)cc2)cc1 | < 5% | – | –
CCC(=O)Nc1ccc(S(=O)(=O)c2ccc(NC(=O)CC)cc2)cc1 | < 5% | – | –

More lines, main results first:

inhibition [1] | inhibition [2] | Compound | also measured
41% | 23% | O=C(Nc1ccc(S(=O)(=O)NCCc2ccccc2)cc1)c1ccc(Br)cc1 | –
20% | 15% | O=C(Nc1ccc(S(=O)(=O)NCCc2ccccc2)cc1)c1ccccc1 | –
41.2% | 35.3% | Nc1ccc(S(=O)(=O)c2ccc(NC(=O)Cc3ccccc3)cc2)cc1 | inhibition [5]: < 5%
10% | < 5% | O=C(Cc1ccccc1)Nc1ccc(S(=O)(=O)NCCc2ccccc2)cc1 | –
70.6% | 23.5% | CCC(=O)Nc1ccc(S(=O)(=O)c2ccc(N)cc2)cc1 | –
13.6% | < 5% | Nc1ccc(S(=O)(=O)c2ccc(NC(=O)NCc3ccccc3)cc2)cc1 | –
40% | 40% | Nc1ccc(C(=O)Nc2ccc(S(=O)(=O)NCCc3ccccc3)cc2)cc1 | –
42% | 39% | O=C(Nc1ccc(S(=O)(=O)NCCc2ccccc2)cc1)c1ccc(-c2ccccc2)cc1 | –
47% | – | Nc1ccc(C(=O)NCc2ccccc2)cc1 | –
